# MEKK3 PB1 HTS = modulators (inhibitors or enhancers) of MEK5 binding to human MEKK3 PB1 domain | Q99759 | bead-based flow cytometry, Alexa488-MEK5 binding to MEKK3; actives lie on both sides; 0 = blocked by unlabeled MEK5, 100 = vehicle | binding response (% of control), % at 10 µM | 290,000 tested, 1.4% active;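 active means binding response more than 3 SD above or below the average of its plate-row segment, actives on both sides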;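 further: Alexa488 bead fluorescence after subtracting the streptavidin-only scavenger bead signal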
# MEKK2wt PB1 HTS = raises or lowers MEK5 binding to wildtype human MEKK2 PB1 domain; Q9Y2U5; bead flow cytometry, Alexa488-MEK5 binding to MEKK2 WT; actives lie on both sides; binding response (% of control), % at 10 µM; 290,000 tested, 1.1% active; in the data active means binding response below about 67% or above about 130%
# WT yeast gro inh = growth inhibition of WT yeast, mitochondrial fusion screen. mitochondrial fusion phenotypic screen, WT strain. AID 1362. inhibition, % at 10 µM. 190,000 tested, 2.1% active; in the data active means inhibition above about 58%; tested in S. cerevisiae
# ABCB1 inh = blocks JC-1 efflux by human ABCB1 transporter | P08183 | CCRF-Adr cells, flow cytometry | inhibition, % at 6.6 µM | 190,000 tested, 0.067% active | AID 1326; in the data active means inhibition above about 40%;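 further: 0% = vehicle and 100% = reference inhibitor; higher value means more JC-1 retained so stronger ABCB1 efflux block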
# ABCG2 block = human ABCG2 inhibition, ABCB1 as counter-screen; Q9UNQ0; IgMXP3 cells, JC-1 efflux, flow cytometry; inhibition, % at 6.6 µM; 190,000 tested, 0.1% active; AID 1325;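 active means inhibition above 80%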;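 further: 0% = DMSO and 100% = nicardipine control wells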
#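 material = IgMXP3 (ABCG2) plus far-red-tagged CCRF-Adr (ABCB1) cells | amount = 3 million cells/mL, equal mix of both lines | also added = JC-1 transporter substrate | dosing = one concentration, 6.6 µM final | schedule = 10 min at 25 °C | measured by = flow cytometric JC-1 green MFI at 530 nm | read-out basis = percent efflux inhibition, scaled nicardipine 100% to DMSO 0%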
# MEKK2mut PB1 HTS = signal of MEK5 binding to mutant human MEKK2 PB1 domain; bead flow cytometry, Alexa488-MEK5 binding to MEKK2 mutant; percent response, % at 10 µM; 290,000 tested, 0.35% active; AID 1530; in the data active means percent response above about 24%, passing the limit was not always enough
# MEKK2wt confirm = raises or lowers MEK5 binding to wildtype human MEKK2, retest; binding response (% of control), % at 10 µM; 5,900 tested, 2.4% active; bead flow cytometry, Alexa488-MEK5 binding to MEKK2 WT; actives lie on both sides; shares compounds with MEKK3 PB1 HTS; in the data active means binding response below about 16% or above about 210%; inactive means in between
# MEKK2mut-MEK5 = signal of MEK5 binding to mutant human MEKK2, retest; shares compounds with MEKK3 PB1 HTS; bead flow cytometry, Alexa488-MEK5 binding to MEKK2 mutant; percent response, % at 10 µM; 5,900 tested, 2% active; AID 1893; in the data active means percent response mostly above about 71%, no sharp cut-off; inactive means mostly below about 38%;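 further: higher means compound restores mutant binding toward wildtype level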
# MEKK3-MEK5 inh = confirmation of inhibitors of MEK5 binding to human MEKK3; shares compounds with MEKK3 PB1 HTS; bead flow cytometry, Alexa488-MEK5 binding to MEKK3; hits give low values; binding response (% of control), % at 10 µM; 5,900 tested, 1.8% active; AID 1894;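 active means binding response below 72% of control, or above a set upper limit, though filed actives all read lower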;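 further: 100% = DMSO only wells and 0% = binding blocked by excess unlabeled MEK5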
# Starred values were filed as active, the others as inactive; . = not tested or not shown; [ ] = dose if it differs, or a comment. This is a sample that favours compounds with a hit; in the whole collection about 3.5% have one here.
SMILES,MEKK3 PB1 HTS,MEKK2wt PB1 HTS,WT yeast gro inh,ABCB1 inh,ABCG2 block,MEKK2mut PB1 HTS,MEKK2wt confirm,MEKK2mut-MEK5,MEKK3-MEK5 inh
Cc1cc2nc(-c3ccc(SCC(=O)Nc4ccc(S(=O)(=O)N5CCCC5)cc4)nc3)[nH]c2cc1C,132*,105,12,-2,-11,1,94,0,98
Cc1nc2cc(C(=O)NCc3ccc4c(c3)OCO4)ccc2n1-c1ccc(Br)cc1,65*[inhibitor],92,54,0,3,-2,98,3,96
COc1ccc(C(CCN2CCOCC2)c2c(OC)cc(OC)c3c(C)cc(=O)oc23)cc1 (stereo not drawn),122,151*,.,.,.,5,111,7,99
Cc1ccc(-c2nn3c(C)nnc3s2)cc1NCc1c(F)cccc1Cl,50*[inhibitor],50*[inhibitor],10,2,11,-42,91,-13,97
S=C(Nc1ccc(Cl)c(Cl)c1)NC1CCN(Cc2ccccc2)CC1,111,168*,74*,1,5,34*,171,35,110
Cn1c(/C=C(\C#N)C(N)=S)ccc1-c1ccc(Br)cc1,86,62*[inhibitor],8,0,1,-6,74,-16,100
CC1Sc2ccc(S(=O)(=O)CCC(=O)N3CCN(c4ccccc4F)CC3)cc2NC1=O (stereo not drawn),100,100,.,.,.,5,.,.,.
C#CCOCCOCCOCCNc1nc(N2CCN(C(=O)C(Cc3cc4ccccc4[nH]3)n3cc(C(N)C(C)CC)nn3)CC2)nc(N2CCN(C(=O)C(Cc3cc4ccccc4[nH]3)n3cc(C(N)C(C)CC)nn3)CC2)n1 (stereo not drawn),110,254*,5,1,1,105*,254*,107*,111
O=C1c2cccc3cccc(c23)C(=O)N1CC1CCN(CC(O)COCc2ccc3c(c2)OCO3)CC1 (stereo not drawn),105,128,33,1,4,0,.,.,.
CCCCC(=O)NCc1ccc2c(c1)cc(C)n2C,93,86,4,-3,-3,-3,.,.,.
Cn1c(=O)[nH]c(=O)c2c1nc(Sc1ccccc1)n2CCc1ccccc1,100,99,11,1,2,5,.,.,.
CCOC(=O)NC(NCc1ccccc1)(C(F)(F)F)C(F)(F)F,137*,111,5,1,3,1,105,4,105
COc1ccc(C2/C=C\CN(C(=O)NC34CC5CC(CC(C5)C3)C4)CC(=O)N2Cc2ccc(F)cc2)cc1 (stereo not drawn),123,147*,.,.,.,2,96,-1,102
CCn1c(SCC(=O)NC2=NCCS2)nnc1C(C)NC(=O)c1ccccc1Br (stereo not drawn),99,101,.,.,.,2,.,.,.
COc1ccc(CN2CC(C(=O)NCCCN3CCCCCC3)CC2=O)cc1 (stereo not drawn),103,137*,-10,0,1,19,119,37,104
O=C(CNC(=O)C(c1ccccc1)c1ccccc1)N/N=C\c1ccc(C(=O)O)cc1,100,99,.,.,.,-9,.,.,.
COc1cccc(OC)c1C(=O)Nc1ccc(C(=O)NCc2ccccc2)cc1,96,98,.,.,.,1,.,.,.
COC(=O)c1cc(S(=O)(=O)N2CCN(C(=O)c3ccco3)CC2)cn1C,97,100,.,.,.,-1,.,.,.
CC1(C)CC(=O)c2cnc(NC3CC3)nc2C1,129*,113,-10,1,2,1,94,-6,100
O=C(CNC1C(=O)Nc2ccccc21)Sc1ccccc1 (stereo not drawn),2.0*[inhibitor],3.0*[inhibitor],-5,1,0,-20,97,-3,105
CCOc1ccc(OCC)c(NC(=O)C2CCN(c3cnccn3)CC2)c1,103,103,.,.,.,7,.,.,.
Cn1c(CC(=O)NC(C)(C)CO)c(Sc2ccccc2)c2ccccc21,89,93,-3,1,1,2,.,.,.
